Experimental findings from ChEMBL document CHEMBL1128500, “Diamine and triamine analogs and derivatives as inhibitors of deoxyhypusine synthase: synthesis and biological activity” (J Med Chem, 1995) are described below.

In assay [1] the target is T1, Deoxyhypusine synthase (Homo sapiens) (UniProt P49366).
T1 sequence (whole entry): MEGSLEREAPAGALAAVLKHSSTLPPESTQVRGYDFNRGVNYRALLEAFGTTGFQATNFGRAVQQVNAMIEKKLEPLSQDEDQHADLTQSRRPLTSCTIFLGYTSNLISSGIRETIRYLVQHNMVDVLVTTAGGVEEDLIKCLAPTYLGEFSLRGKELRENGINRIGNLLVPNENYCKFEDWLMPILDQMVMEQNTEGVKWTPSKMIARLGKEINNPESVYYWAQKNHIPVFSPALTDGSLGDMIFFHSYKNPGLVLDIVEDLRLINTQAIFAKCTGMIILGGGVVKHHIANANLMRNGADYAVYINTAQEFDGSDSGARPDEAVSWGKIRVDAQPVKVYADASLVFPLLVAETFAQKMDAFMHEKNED
Description: Effect on protein synthesis in CHO cells at concentration 3 uM. The settings on record: Cricetulus griseus.

The target in assay [2] is T1, Deoxyhypusine synthase (Homo sapiens). As to the kind of experiment: Effect on Hypusine formation in CHO cells at concentration 10 uM. Format: functional, cell-based. To be noted: Cricetulus griseus.
The subject of assay [3] is CHO. Description: Effect on spermidine uptake in CHO cells at concentration 10 uM. Format: functional. The method, boiled down:
(§1)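 Spermidine uptake in CHO cells: total cellular radioactivity after 18 h growth with 5 μCi/mL [3H]spermidine in presence of compound, reported as percentage of untreated-cell value.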

In assay [4] the target is T1, Deoxyhypusine synthase (Homo sapiens). As to the kind of experiment: Effect on Hypusine formation in CHO cells at concentration 3 uM. Format: functional, cell-based. To be noted: Cricetulus griseus.
The target is the same in assay [5]. Description: Effect on protein synthesis in CHO cells at concentration 10 uM. The settings on record: Cricetulus griseus.
Assay [6] has as its system CHO. Description: Growth inhibition was measured against CHO cell line; - indicates >100 uM. Format: functional, cell-based. The settings on record: Cricetulus griseus. A digest of the protocol: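 CHO cells grown with compound for 72 h; cellular protein measured by bicinchoninic acid method as crude growth estimate (control protein rose ~16-fold over 72 h). Symbol gives compound range halving protein versus control: ++++ <0.5, +++ 0.5-1, ++ >1-10, + >10-100, - >100 μM.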

The target in assay [7] is T2, Deoxyhypusine synthase (Rattus norvegicus, UniProt Q6AY53).
T2 sequence (Q6AY53 whole entry): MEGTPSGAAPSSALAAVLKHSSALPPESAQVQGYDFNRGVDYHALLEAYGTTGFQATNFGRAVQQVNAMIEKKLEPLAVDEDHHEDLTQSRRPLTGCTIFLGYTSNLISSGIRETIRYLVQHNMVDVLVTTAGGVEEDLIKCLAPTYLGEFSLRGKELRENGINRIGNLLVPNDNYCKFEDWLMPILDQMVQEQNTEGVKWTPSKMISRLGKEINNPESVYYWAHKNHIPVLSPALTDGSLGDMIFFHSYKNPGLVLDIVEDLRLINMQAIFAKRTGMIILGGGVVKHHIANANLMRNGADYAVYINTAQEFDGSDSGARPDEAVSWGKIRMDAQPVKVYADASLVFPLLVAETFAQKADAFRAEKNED
Description: In vitro IC50 value by measuring the inhibition of deoxyhypusine synthase.

Assay [8] relates to CHO. As to the kind of experiment: Effect on spermidine uptake in CHO cells at concentration 3 uM. Format: functional, Cricetulus griseus. The method, boiled down: as §1
For assay [9], the system named is CHO. Description: Effect on hypusine synthesis in CHO cells at concentration 10 uM. Format: functional, Cricetulus griseus.

Turning to `NCCCOCCCN=C(N)N`, the Control in assay [1] is 98%; in assay [2], 20%; in assay [3], 95%; in [4] it was 76%; in assay [5], 92%.

Consider `CCNCCCCCCCN`, for which, in assay [6], the Growth inhibition entry was “Not toxic”. In assay [7], the IC50 (commonly the concentration at which inhibition is half-maximal) was determined as 275 µM.

Regarding `NCCCCNCCCCN=C(N)N`, the Control in assay [8] came out at 64%; in assay [1], 88%; in assay [2] it was 3%; in assay [3] it was 28%; in assay [4], 7%; in assay [5], 93%. The compound further returned an IC50 in assay [7] of 0.16 µM.

The compound `NCCCCSCCCN` showed an IC50 in assay [7] of 235 µM.

Compound `N=C(N)CCCCCCCC(=N)N` showed an IC50 in assay [7] of 120 µM.

On to `NCCCOCCCN`, for which the Control came out at 100% in assay [1]; 100% in assay [2]; 100% in assay [3]; 100% in assay [4]; 85% in assay [5]. In assay [7], this compound had an IC50 of 13 µM.

In the case of `N=C(N)NCCCSCCCNC(=N)N`, the Control in assay [1] stood at 100%; in [2] it was 74%; in assay [3], 81%; in [4], 100%; in assay [5] it was 60%. The IC50 in [7] was 21 µM.

For `N=C(N)NCCCOCCCN`, in [7], the IC50 was 0.7 µM.

With `N=C(N)NCCCOCCCNC(=N)N`, the Control in assay [1], in assay [2], in [3], in assay [4] and in [9] was 100% in each case. The compound further registered an IC50 in [7] of 8 µM.

In the case of `CCNCCCCCCCN=C(N)N`, the Control stood at 34% in assay [1]; 36% in assay [2]; 95% in [3]; 76% in [4]; 28% in [5].

In assay [7], `N=C(N)NCCCCCCCCNC(=N)N` displayed a concentration for half-maximal inhibition (IC50) of 16.1 µM.

On to `NCCCSCCCN`, for which the Control in [1] was 86%; in [2] it was 93%; in [3], 100%; in assay [4], 100%; in [5], 81%. The midpoint of inhibition in assay [7], the IC50, lay at 83 µM.

`N=C(N)NCCCCSCCCNC(=N)N` yielded a 50% inhibitory concentration (IC50) in [7] of 48 µM.

For `NCCCCCNCCCCCN`, the concentration for half-maximal inhibition (IC50) in [7] is more than 1000 µM.

As for `N=C(N)SCCCCCSC(=N)N`, the IC50 in [7] was more than 1000 µM.

Regarding `N=C(N)CCCCCCCCCC(=N)N`, the IC50 in assay [7] was more than 1000 µM.

In assay [7], `N=C(N)NCCCCN` [AGMATINE] returned an IC50 of 156 µM.

Compound `N=C(N)CCCCCCC(=N)N` showed an IC50 in assay [7] of more than 1000 µM.

In the case of `N=C(N)NCCCCCCCNCCCCCCCNC(=N)N`, the Control stood at 88% in assay [1]; 74% in assay [2]; 95% in [3]; 90% in assay [4]; 67% in [5]. This compound returned an IC50 in assay [7] of 0.08 µM.

`N=C(N)NCCCCCCNCCCCCCNC(=N)N`: the Control in assay [1] came out at 93%; in assay [2], 100%; in [3], 95%; in assay [4], 96%; in assay [5], 87%. In assay [7], this compound displayed a half-maximal inhibitory concentration (IC50) of 40 µM.

For the compound `N=C(N)NCCCCCCN`, the IC50 in [7] worked out at 132 µM.

In the case of `N=C(N)SCCCCSC(=N)N`, the IC50 in assay [7] was more than 1000 µM.

Consider `NCCCSCCCN=C(N)N`, for which the Control in assay [1] amounted to 40%; in [2] it was 24%; in assay [3] it was 100%; in [4], 50%; in assay [5], 25%. Also, half-maximal inhibition in assay [7] (IC50) was put at 1.9 µM.

In the case of `N=C(N)NCCCCCCCCNCCCCCCCCN`, in assay [7], inhibition was half-maximal at 13 µM (IC50). This counts as double-digit micromolar.

As for `N=C(N)NCCCCCCNCCCCCCN`, the 50% inhibitory concentration (IC50) in assay [7] is 74 µM.

Turning to `N=C(N)NCCCCCCCCNCCCCCCCCNC(=N)N` [IMINOCTADIENE], the Control in assay [1] turned out to be 100%; in assay [2], 100%; in assay [3], 95%; in [4], 100%; in [5] it was 84%. In [7], this compound came in with an IC50 of 3.5 µM.

In the case of `NC(N)=NCCCCN=C(N)N` [ARCAINE], half-maximal inhibition in assay [7] (IC50) required 179 µM.

Regarding `NCCCCCNCCCCCN=C(N)N`, the Control in [1] is 80%; in [2], 92%; in assay [3] it was 74%; in assay [5], 65%. The same compound showed an IC50 in assay [7] of 100 µM.

For the compound `NCCCCCCNCCCCCCN=C(N)N`, the Control amounted to 45% in [1]; 48% in [2]; 80% in assay [3]; 61% in assay [4]; 35% in assay [5].

Take `N=C(N)NCCCNCCCNC(=N)N`: the Control turned out to be 80% in [1], 100% in assay [2], 95% in assay [3] and 98% in assay [4]. Moreover, in assay [6], the Growth inhibition result was “Not toxic”. The compound further showed an IC50 in assay [7] of 182 µM.

Consider `NCCCCNCCCCN`, for which the Growth inhibition entry in [6] was “Not toxic”. The midpoint of inhibition in [7], the IC50, lay at 556 µM.

Take `N=C(N)NCCCNCCCN`: the half-inhibitory concentration (IC50) in assay [7] was determined as 1.2 µM.

`NCCCCCCCNCCCCCCCN` gave an IC50 in assay [7] of 63 µM. Compared with the last compound, the IC50 is about 52-fold higher.

With `N=C(N)NCCCCCNCCCCCNC(=N)N`, the Control was found to be 100% in [1]; 100% in assay [2]; 95% in assay [3]; 100% in assay [4]; 100% in assay [5]. The same compound returned an IC50 in assay [7] of 38 µM.

Consider `NCCCCCN=C(N)N`, for which the IC50 in [7] amounted to 29 µM.

Consider `NCCCNCCCN` [NORSPERMIDINE], for which it took 41 µM to reach half-maximal inhibition in assay [7] (IC50). The IC50 values of the last two compounds are within 1.5-fold of each other.

The compound `N=C(N)NCCCCCCCNCCCCCCCN` came in with an IC50 in assay [7] of 0.3 µM. Against the preceding compound, the IC50 is about 140-fold lower.

Regarding `NCCCCCCCCNCCCCCCCCN=C(N)N`, the Control was 20% in assay [1]; 27% in [2]; 80% in [3]; 36% in assay [4]; 22% in assay [5].

Turning to `N=C(N)NCCCCCCCN`, the Control in assay [8] was 100%; in assay [1], 62%; in [4], 0%; in assay [5] it was 50%. Half-maximal inhibition in [7] (IC50) required 0.03 µM.

On to `N=C(N)SCCCCCCSC(=N)N`, for which the IC50 in [7] turned out to be 780 µM.

In turn, `NCCCCCCCCNCCCCCCCCN` registered an IC50 in [7] of 116 µM.

As for `N=C(N)CCCCCCCCCCC(=N)N`, the IC50 in assay [7] is more than 1000 µM.

With `N=C(N)NCCCCNCCCCNC(=N)N`, the Control in [1] came out at 100%; in assay [2], 100%; in [3], 85%; in assay [4] it was 100%; in [5] it was 100%. In [7], this compound returned a half-maximal inhibitory concentration (IC50) of 3.2 µM.

With `N=C(N)NCCCCCCCNC(=N)N`, in assay [7], it took 3.4 µM to reach half-maximal inhibition (IC50).

Consider `[H]/N=C(/N)NCCCCCNC(=N)N`, for which the IC50 in assay [7] amounted to 6.8 µM.

For `N=C(N)NCCCCCCNC(=N)N`, in [7], the IC50 was 112 µM.

In the case of `N=C(N)CCCCCCCCC(=N)N`, the half-maximal inhibitory concentration (IC50) in assay [7] was more than 1000 µM.

Turning to `CCNCCCCCCCNC(=N)N`, the half-maximal inhibitory concentration (IC50) in [7] came to 9 µM. That is a single-digit micromolar value.

For the compound `N=C(N)CCCCCC(=N)N`, the half-inhibitory concentration (IC50) in assay [7] is more than 1000 µM.

`NCCCCCCNCCCCCCN` gave a half-inhibitory concentration (IC50) in assay [7] of more than 1000 µM.

In the case of `NCCCNCCCN=C(N)N`, the Control in assay [8] is 76%; in assay [1], 77%; in assay [2], 23%; in assay [3], 34%; in assay [4], 50%; in assay [5], 75%.

Compound `NCCCNOCCCN` returned an IC50 in assay [7] of 385 µM.

`NCCCCCCCNCCCCCCCN=C(N)N`: the Control in assay [1] came to 24%; in assay [2] it was 22%; in assay [3], 65%; in assay [4], 34%; in assay [5] it was 20%.

As to `N=C(N)SCCCCCCCCSC(=N)N`, the IC50 in assay [7] is more than 1000 µM.

Regarding `N=C(N)SCCCCCCCSC(=N)N`, the IC50 in assay [7] was more than 1000 µM.

On to `N#CCCNCCCCCCCNC(=N)N`, for which inhibition in [7] was half-maximal at 96 µM (IC50).

Consider `N=C(N)NCCCCCCCCN`, for which the concentration for half-maximal inhibition (IC50) in assay [7] stood at 0.55 µM.
